According to ChEMBL document CHEMBL4673255, “Acylated 1H-1,2,4-Triazol-5-amines Targeting Human Coagulation Factor XIIa and Thrombin: Conventional and Microscale Synthesis, Anticoagulant Properties, and Mechanism of Action” (J Med Chem, 2020):
Calls of active or inactive are those of the source. The rule behind the calls is not given here.

Assays:
[1] = target: T1, Coagulation factor XII (Homo sapiens) (UniProt P00748); test: Binding affinity to human plasma coagulation factor XIIA assessed as compound-adduct formation by measuring change in molecular mass at molar ratio of 1:20 measured after 4 mins by SEC/ESI-TOF mass spectra analysis; assay type: cell-free
T1 sequence (whole entry): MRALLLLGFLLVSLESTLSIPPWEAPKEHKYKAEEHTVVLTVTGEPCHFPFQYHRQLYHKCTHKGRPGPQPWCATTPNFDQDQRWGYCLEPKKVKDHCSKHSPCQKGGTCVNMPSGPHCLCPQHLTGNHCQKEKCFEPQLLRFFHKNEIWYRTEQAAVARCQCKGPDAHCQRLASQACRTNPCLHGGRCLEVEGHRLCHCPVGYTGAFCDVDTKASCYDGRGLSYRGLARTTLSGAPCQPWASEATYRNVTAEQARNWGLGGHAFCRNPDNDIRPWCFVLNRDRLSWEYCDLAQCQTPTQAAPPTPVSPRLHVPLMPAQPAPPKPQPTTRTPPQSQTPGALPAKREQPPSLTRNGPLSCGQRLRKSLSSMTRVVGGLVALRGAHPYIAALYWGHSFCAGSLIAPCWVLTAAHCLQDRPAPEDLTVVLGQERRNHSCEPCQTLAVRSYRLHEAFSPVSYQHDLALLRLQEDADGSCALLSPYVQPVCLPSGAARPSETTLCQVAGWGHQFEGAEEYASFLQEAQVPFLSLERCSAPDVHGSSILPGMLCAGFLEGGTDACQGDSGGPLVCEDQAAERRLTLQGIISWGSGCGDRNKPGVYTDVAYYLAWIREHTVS
Summary of the method: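 β-FXIIa incubated with inhibitor at a 1:20 molar ratio, then size-exclusion chromatography coupled to ESI-MS to measure the mass of enzyme–inhibitor complexes. Further runs checked complex stability to probe reversibility.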

Plasma [2] = test: Antiplatelet activity in […] assessed as inhibition of MDA-MB-231-induced platelet aggregation at 0.1 to 10 uM by light transmission aggregometry; assay type: functional; details: Homo sapiens, dose 0.1-10 µM
Homo sapiens = species: Homo sapiens; test: Selectivity index, ratio of IC50 for inhibition of human coagulation factor alpha-thrombin using Boc-Val-Pro-Arg-AMC as fluorogenic substrate to IC50 for inhibition of human coagulation factor XIIA using Boc-Gln-Gly-Arg-AMC as fluorogenic substrate incubated for 1 hr by fluorometric assay
Prothrombin [3] = target: T2, Prothrombin (Homo sapiens, UniProt P00734); test: Inhibition of human coagulation factor alpha-thrombin using Boc-Val-Pro-Arg-AMC as fluorogenic substrate at 2 uM measured at 1 min interval for 1 hr by fluorometric assay relative to control
HepG2 = test: Cytotoxicity against human HepG2 cells assessed as reduction in cell viability at 100 uM incubated for 48 hrs by alamar blue assay relative to control; assay type: cell-based; details: hepg2, 48 h
CCF-STTG1 = test: Cytotoxicity against human CCF-STTG1 cells assessed as reduction in cell viability at 100 uM incubated for 48 hrs by alamar blue assay relative to control; assay type: cell-based; details: ccf-sttg1, 48 h
[4] = target: T1, Coagulation factor XII (Homo sapiens); test: Inhibition of human coagulation factor XIIA in presence of Boc-Gln-Gly-Arg-AMC as fluorogenic substrate at 1 uM measured at 1 min interval for 1 hr by fluorometric assay relative to control
Summary of the method: (§1)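 Screening of crude microscale amide-coupling products. Conversion was measured by 1H NMR and product content normalised to 76 µmol/L in DMSO, then tested at 1 µM and 100 nM in the fluorogenic FXIIa or thrombin assay. A 0-conversion reaction served as blank. Percent inhibition is from triplicates.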

Blood [5] = test: Anticoagulant activity in human blood assessed as increase in activated partial thromboplastin time at 300 uM incubated for 1 min by aPTT reagent based assay relative to control; assay type: functional
Summary of the method: (§2)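 Compounds were tested at 300 µM, and the increase was expressed relative to DMSO. The doubling concentration (EC2×) is the concentration prolonging aPTT twofold. At least triplicate, mean ± SD.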

Blood [6] = test: Effect on blood coagulation in human blood assessed as increase in prothrombin time at 300 uM incubated for 3 mins followed by CaCl2 addition by PT reagent based assay relative to control; assay type: ADME, tissue-based; details: 0.05 h
Summary of the method: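 Clotting was started with PT reagent already containing CaCl2, prewarmed to 37 °C, and clotting time was recorded. Increase is given relative to DMSO; at least triplicate, mean ± SD.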

[7] = Inhibition of porcine trypsin using Z-Gly-Gly-Arg-AMC as fluorogenic substrate measured at 1 min interval for 1 hr by fluorometric assay; design: species or system Sus scrofa
Coagulation factor X [8] = target: T3, Coagulation factor X (Homo sapiens, UniProt P00742); test: Inhibition of human coagulation factor Xa using Boc-Ile-Glu-Gly-Arg-AMC as fluorogenic substrate measured at 1 min interval for 1 hr by fluorometric assay
T3 sequence (P00742 41-179 limits assumed): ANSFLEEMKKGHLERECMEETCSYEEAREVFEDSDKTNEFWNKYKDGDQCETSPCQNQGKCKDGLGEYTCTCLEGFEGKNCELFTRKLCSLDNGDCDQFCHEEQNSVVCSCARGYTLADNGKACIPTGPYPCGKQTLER
T3 sequence (P00742 235-488 limits assumed): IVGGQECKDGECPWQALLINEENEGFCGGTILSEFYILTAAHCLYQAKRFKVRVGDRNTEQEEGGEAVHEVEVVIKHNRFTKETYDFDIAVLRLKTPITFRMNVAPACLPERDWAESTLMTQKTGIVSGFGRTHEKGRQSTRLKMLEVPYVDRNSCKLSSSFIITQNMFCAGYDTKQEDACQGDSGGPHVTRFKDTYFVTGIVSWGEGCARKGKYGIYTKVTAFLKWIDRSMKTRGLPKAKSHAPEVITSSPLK

Coagulation factor XII = target: T4, Coagulation factor XII (Homo sapiens, UniProt P00748); test: Inhibition of human coagulation factor XIIA using Boc-Gln-Gly-Arg-AMC as fluorogenic substrate measured at 1 min interval for 1 hr by fluorometric assay
T4 sequence (P00748 whole entry): T1 sequence (whole entry)

Coagulation factor XI = Coagulation factor XI (Homo sapiens, UniProt P03951); test: Inhibition of human coagulation factor XIA using Mes-dArg-Pro-Arg-AMC as fluorogenic substrate measured at 1 min interval for 1 hr by fluorometric assay
Sequence of Coagulation factor XI (P03951 19-387 limits assumed): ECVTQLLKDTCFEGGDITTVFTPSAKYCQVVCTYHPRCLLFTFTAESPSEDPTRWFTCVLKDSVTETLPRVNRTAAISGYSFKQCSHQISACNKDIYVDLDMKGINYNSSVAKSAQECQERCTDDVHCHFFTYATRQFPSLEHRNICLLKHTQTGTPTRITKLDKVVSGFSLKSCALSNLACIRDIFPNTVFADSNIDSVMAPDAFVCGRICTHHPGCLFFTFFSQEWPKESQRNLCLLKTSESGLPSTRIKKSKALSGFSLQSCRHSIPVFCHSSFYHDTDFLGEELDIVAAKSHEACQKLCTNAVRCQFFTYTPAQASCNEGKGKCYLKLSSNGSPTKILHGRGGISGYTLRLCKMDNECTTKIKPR
Sequence of Coagulation factor XI (P03951 388-625 limits assumed): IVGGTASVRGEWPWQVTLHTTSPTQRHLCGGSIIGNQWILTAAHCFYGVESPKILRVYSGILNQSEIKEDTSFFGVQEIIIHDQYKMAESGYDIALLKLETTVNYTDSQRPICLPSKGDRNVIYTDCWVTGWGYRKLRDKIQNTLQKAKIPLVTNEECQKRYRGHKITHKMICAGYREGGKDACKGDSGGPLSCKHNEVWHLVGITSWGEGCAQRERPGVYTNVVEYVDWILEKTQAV

[9] = target: T5, Urokinase-type plasminogen activator (Homo sapiens, UniProt P00749); test: Inhibition of human uPA using Tos-Gly-Pro-Arg-AMC as fluorogenic substrate measured at 1 min interval for 1 hr by fluorometric assay
Plasminogen = Plasminogen (Homo sapiens, UniProt P00747); test: Inhibition of human plasmin using Mes-dArg-Phe-Arg-AMC as fluorogenic substrate measured at 1 min interval for 1 hr by fluorometric assay
Sequence of Plasminogen (P00747 97-580 limits assumed): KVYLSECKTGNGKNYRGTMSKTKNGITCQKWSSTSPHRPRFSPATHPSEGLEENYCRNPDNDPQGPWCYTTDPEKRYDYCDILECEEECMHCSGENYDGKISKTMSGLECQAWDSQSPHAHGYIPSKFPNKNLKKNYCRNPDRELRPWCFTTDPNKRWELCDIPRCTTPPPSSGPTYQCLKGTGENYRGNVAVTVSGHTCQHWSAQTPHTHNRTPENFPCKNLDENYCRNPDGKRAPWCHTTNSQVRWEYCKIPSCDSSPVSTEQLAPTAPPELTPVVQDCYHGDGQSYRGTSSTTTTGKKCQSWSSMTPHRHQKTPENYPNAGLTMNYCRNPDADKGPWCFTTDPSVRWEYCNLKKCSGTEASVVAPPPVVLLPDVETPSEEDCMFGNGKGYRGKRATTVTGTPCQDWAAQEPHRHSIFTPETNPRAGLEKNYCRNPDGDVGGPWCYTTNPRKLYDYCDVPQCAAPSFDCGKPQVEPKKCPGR
Sequence of Plasminogen (P00747 581-810 limits assumed): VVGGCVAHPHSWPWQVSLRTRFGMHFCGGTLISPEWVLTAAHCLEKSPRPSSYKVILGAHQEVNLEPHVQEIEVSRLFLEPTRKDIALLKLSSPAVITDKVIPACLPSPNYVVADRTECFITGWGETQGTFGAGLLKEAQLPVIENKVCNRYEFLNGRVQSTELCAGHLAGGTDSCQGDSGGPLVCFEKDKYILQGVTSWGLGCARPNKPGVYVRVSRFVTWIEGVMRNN

Plasma kallikrein = Plasma kallikrein (Homo sapiens, UniProt P03952); test: Inhibition of human kallikrein using Mes-dArg-Pro-Arg-AMC as fluorogenic substrate measured at 1 min interval for 1 hr by fluorometric assay
Sequence of Plasma kallikrein (P03952 20-390 limits assumed): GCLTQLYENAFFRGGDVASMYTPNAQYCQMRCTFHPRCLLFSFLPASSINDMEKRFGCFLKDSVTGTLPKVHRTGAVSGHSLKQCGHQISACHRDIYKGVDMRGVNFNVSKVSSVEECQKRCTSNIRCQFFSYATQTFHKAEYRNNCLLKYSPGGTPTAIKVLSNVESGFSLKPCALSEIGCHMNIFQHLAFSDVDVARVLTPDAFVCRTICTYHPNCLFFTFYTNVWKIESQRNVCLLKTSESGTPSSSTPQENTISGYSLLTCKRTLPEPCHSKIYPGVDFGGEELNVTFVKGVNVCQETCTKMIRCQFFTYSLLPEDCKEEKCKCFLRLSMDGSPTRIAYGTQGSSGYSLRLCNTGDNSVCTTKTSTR
Sequence of Plasma kallikrein (P03952 391-638 limits assumed): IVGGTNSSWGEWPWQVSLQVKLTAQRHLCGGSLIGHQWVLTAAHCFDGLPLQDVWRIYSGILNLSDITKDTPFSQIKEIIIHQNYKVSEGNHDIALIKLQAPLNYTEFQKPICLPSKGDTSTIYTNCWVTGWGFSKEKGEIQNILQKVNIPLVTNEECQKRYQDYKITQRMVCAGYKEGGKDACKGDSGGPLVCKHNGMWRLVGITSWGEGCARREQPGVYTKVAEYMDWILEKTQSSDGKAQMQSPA

Monoglyceride lipase = target: T6, Monoglyceride lipase (Homo sapiens, UniProt Q99685); test: Inhibition of human recombinant MAGL using 1,3-dihydroxypropan-2-yl 4-pyren-1-ylbutanoate as substrate measured after 45 mins by reverse-phase HPLC-based fluorescence assay
T6 sequence (Q99685 whole entry): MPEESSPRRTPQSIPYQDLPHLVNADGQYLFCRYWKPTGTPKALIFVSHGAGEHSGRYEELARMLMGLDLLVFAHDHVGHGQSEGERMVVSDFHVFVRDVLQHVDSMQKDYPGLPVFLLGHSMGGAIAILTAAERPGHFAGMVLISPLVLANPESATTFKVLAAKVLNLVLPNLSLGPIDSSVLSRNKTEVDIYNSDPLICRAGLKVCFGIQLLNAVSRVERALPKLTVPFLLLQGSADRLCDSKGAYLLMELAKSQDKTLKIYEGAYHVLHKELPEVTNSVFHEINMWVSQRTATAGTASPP

[10] = target: T7, Fatty-acid amide hydrolase 1 (Rattus norvegicus, UniProt P97612); test: Inhibition of FAAH in rat brain membrane using N-(2-hydroxyethyl)-4-pyren-1-ylbutanamide as substrate measured after 60 mins by reverse-phase HPLC-based fluorescence assay; assay type: cell membranes
T7 sequence (P97612 whole entry): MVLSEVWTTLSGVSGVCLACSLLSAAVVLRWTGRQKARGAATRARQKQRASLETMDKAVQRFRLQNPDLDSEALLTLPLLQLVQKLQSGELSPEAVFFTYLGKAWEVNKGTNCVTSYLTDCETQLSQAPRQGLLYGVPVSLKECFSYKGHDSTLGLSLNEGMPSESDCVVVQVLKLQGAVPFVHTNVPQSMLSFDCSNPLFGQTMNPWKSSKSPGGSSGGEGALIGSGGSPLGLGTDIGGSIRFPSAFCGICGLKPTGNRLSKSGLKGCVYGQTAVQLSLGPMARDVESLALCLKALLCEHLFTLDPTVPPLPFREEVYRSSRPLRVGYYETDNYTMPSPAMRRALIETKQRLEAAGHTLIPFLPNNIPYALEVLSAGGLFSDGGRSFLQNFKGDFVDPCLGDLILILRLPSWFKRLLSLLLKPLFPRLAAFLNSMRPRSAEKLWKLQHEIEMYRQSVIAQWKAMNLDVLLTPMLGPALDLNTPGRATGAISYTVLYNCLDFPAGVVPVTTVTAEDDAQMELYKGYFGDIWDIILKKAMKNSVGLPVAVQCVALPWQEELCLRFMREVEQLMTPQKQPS

Blood [11] = test: Anticoagulant activity in human blood assessed as activated partial thromboplastin time at 300 uM incubated for 1 min by aPTT reagent based assay (reference value: 44 sec); assay type: functional; summary of the method: as §2
Prothrombin [12] = target: T2, Prothrombin; test: Inhibition of human coagulation factor alpha-thrombin using Boc-Val-Pro-Arg-AMC as fluorogenic substrate measured at 1 min interval for 1 hr by fluorometric assay
Plasma [13] = test: (§3) Anticoagulant activity in human platelet-rich plasma assessed as reduction in TF-induced thrombin generation by measuring endogenous thrombin potential at 1 uM preincubated for 15 mins followed by TF addition by Z-Gly-Gly-Arg-AMC substrate based calibrated automated thrombography (reference value: 1203 +/- 44 AU.min/L); assay type: functional; details: 0.25 h
Summary of the method: (§4)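 Tissue-factor-triggered homogeneous thrombin generation followed by fluorogenic substrate cleavage. Read-outs: clotting time (T1/2), peak amplitude (Amax, AU/L), time to peak (Tmax) and ETP (AU·min/L). DMSO and buffer served as controls. n = 3, mean ± SD.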

Plasma [14] = test: as §3, with “Tmax of clotting time” for “endogenous thrombin potential”, “8.1” for “1203”, “0.6 min)” for “44 AU.min/L)”; assay type: functional, cell-free; summary of the method: as §4
Plasma [15] = test: Anticoagulant activity in human platelet-rich plasma assessed as reduction in TF-induced thrombin generation by measuring half life of clotting time at 1 uM preincubated for 15 mins followed by TF addition by Z-Gly-Gly-Arg-AMC substrate based calibrated automated thrombography (Rvb= 3 +/- 0.5 min); assay type: functional, cell-free; summary of the method: as §4
Plasma [16] = test: as §3, with “amplitude of” for “endogenous”, “peak” for “potential”, “63” for “1203”, “3.7 AU/L)” for “44 AU.min/L)”; assay type: functional; details: 0.25 h; summary of the method: as §4
[17] = target: T1, Coagulation factor XII (Homo sapiens); test: […] inhibition of human coagulation factor XIIA using Boc-Gln-Gly-Arg-AMC as fluorogenic substrate measured every 87 sec for 180 mins by time-dependent fluorescence assay
Summary of the method: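 Fluorescence (ex 355/em 460 nm) was read at once, every 87 s, for up to 180 min. IC50 was computed at each time point and plotted against time.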

Coagulation factor X [18] = target: T3, Coagulation factor X; test: Inhibition of human coagulation factor Xa using Boc-Ile-Glu-Gly-Arg-AMC as fluorogenic substrate at 1 uM measured at 1 min interval for 1 hr by fluorometric assay relative to control
Prothrombin [19] = target: T2, Prothrombin; test: Inhibition of human coagulation factor alpha-thrombin at 33 uM using Boc-Val-Pro-Arg-AMC as fluorogenic substrate measured at 1 min interval for 1 hr by fluorometric assay relative to control
Prothrombin [20] = target: T2, Prothrombin; test: Inhibition of human coagulation factor thrombin using Boc-Val-Pro-Arg-AMC as fluorogenic substrate at 100 nM measured at 1 min interval for 1 hr by fluorometric assay relative to control; summary of the method: as §1
[21] = target: T1, Coagulation factor XII (Homo sapiens); test: Inhibition of human coagulation factor XIIA using Boc-Gln-Gly-Arg-AMC as fluorogenic substrate at 100 nM measured at 1 min interval for 1 hr by fluorometric assay relative to control; summary of the method: as §1
[22] = target: T5, Urokinase-type plasminogen activator; test: Inhibition of human uPA using Tos-Gly-Pro-Arg-AMC as fluorogenic substrate at 5 uM measured at 1 min interval for 1 hr by fluorometric assay relative to control

Compound | Ratio IC50 (Homo sapiens) | inhibition [4] [%] | Activity (Blood [6]) [%] | IC50 [7] [µM] | IC50 (Coagulation factor X [8]) [µM] | IC50 (Coagulation factor XII) [µM] | IC50 (Coagulation factor XI) [µM] | IC50 (Plasminogen) [µM] | IC50 (Plasma kallikrein) [µM] | IC50 (Prothrombin [12]) [µM] | inhibition [17] | Activity (Blood [5]) [%] | also measured
Cn1c(CNc2ccc(C(=N)N)cc2)nc2cc(C(=O)N(CCC(=O)O)c3ccccn3)ccc21 [DABIGATRAN] | – | -1 | – | – | – | – | – | – | – | – | inactive | 252 | Activity (Plasma [13]): 678 AU.min/L; Tmax (Plasma [14]): 25.5 min; T1/2 (Plasma [15]): 15.2 min; Activity (Plasma [16]): 72.4 AU/L; inhibition (Coagulation factor X [18]): 34%; Ki [7]: 0.05 µM
O=C(NC[C@H]1CN(c2ccc(N3CCOCC3=O)cc2)C(=O)O1)c1ccc(Cl)s1 [RIVAROXABAN] | – | -3 | 1302 | > 5 | – | > 33 | – | – | – | – | inactive | 335 | inhibition (Prothrombin [19]): 55%

Now from value to compound, other results behind:

Ratio IC50 (Homo sapiens) | inhibition [4] [%] | Activity (Blood [6]) [%] | IC50 [7] [µM] | IC50 (Coagulation factor X [8]) [µM] | IC50 (Coagulation factor XII) [µM] | IC50 (Coagulation factor XI) [µM] | IC50 (Plasminogen) [µM] | IC50 (Plasma kallikrein) [µM] | IC50 (Prothrombin [12]) [µM] | inhibition [17] | Compound | Activity (Blood [5]) [%] | also measured
> 18 | 89 | 2 | > 5 | > 5 | 0.109 | – | – | – | – | – | Nc1nc(-c2ccccn2)nn1C(=O)c1ccc(NC(=O)c2ccccc2)cc1 | 35 | Activity [1]: 223 Da; inhibition (Plasma [2]): inactive; inhibition (Prothrombin [3]): 38%; Activity (HepG2): 13%; Activity (CCF-STTG1): 35%
– | 81 | 12 | > 5 | > 5 | 0.132 | > 5 | > 5 | > 5 | 0.235 | – | Nc1nc(-c2ccccn2)nn1C(=O)c1ccccc1 | 143 | IC50 [9]: 7.93 µM; IC50 (Monoglyceride lipase): > 5 µM; IC50 [10]: > 5 µM; APTT (Blood [11]): 108 s
29 | 89 | 6 | – | > 5 | 0.062 | > 5 | > 5 | > 5 | 1.82 | – | Nc1nc(-c2ccccn2)nn1C(=O)Cc1ccccc1I | 92 | inhibition (Prothrombin [20]): 2%; inhibition [21]: 47%; inhibition [22]: 41%
